Assay results as given in ChEMBL document CHEMBL2331096, “Montmorillonite K-10 catalyzed green synthesis of 2,6-unsubstituted dihydropyridines as potential inhibitors of PDE4” (Eur J Med Chem, 2013).

Each molecule was assayed against T1, 3',5'-cyclic-AMP phosphodiesterase 4B (Homo sapiens, UniProt Q07343) (assay: Inhibition of recombinant His-tagged PDE4B (unknown origin) expressed in Sf9 cells using cAMP as substrate incubated for 15 mins prior to substrate addition measured after 1 hr by luminescence-based assay).
Procedure, shortened: (§1)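 His-tagged PDE4B made in baculovirus-infected Sf9 cells (lysed 48 h post-infection) and purified on Ni-NTA with imidazole elution. Enzyme (10 ng) pre-incubated 15 min with compound or DMSO vehicle, then 1 h with cAMP substrate; reaction stopped, detection reagent added for 10 min in dark, luminescence (RLU) read. Percent inhibition calculated from RLU relative to vehicle control.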

T1 sequence (Q07343 whole entry): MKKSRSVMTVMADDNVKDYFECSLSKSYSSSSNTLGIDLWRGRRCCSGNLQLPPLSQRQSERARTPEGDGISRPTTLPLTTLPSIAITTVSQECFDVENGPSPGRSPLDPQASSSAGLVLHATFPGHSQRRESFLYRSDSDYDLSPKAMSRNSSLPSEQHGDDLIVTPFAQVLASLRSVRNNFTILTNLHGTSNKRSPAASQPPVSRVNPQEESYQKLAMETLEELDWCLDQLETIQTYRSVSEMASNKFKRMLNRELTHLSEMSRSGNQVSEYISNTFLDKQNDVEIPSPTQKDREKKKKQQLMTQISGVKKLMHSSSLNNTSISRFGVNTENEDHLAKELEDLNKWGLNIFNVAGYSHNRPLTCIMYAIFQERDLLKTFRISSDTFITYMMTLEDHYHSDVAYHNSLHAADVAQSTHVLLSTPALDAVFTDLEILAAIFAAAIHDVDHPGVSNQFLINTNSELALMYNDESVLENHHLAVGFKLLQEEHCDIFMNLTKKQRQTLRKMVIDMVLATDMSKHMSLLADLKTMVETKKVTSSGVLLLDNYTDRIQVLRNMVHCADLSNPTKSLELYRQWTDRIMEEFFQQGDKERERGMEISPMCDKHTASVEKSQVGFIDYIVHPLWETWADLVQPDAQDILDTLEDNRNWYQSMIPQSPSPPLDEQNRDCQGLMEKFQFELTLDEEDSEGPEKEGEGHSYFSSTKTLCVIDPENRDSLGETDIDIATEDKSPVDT

Row | IC50 [µM] | inhibition | Structure (SMILES)
1 | > 5 | Dose-dependent effect | CCOC(=O)C1=CN(c2ccccc2OC)C=C(C(=O)OCC)C1c1ccc(Br)cc1

Each molecule was assayed against T1, 3',5'-cyclic-AMP phosphodiesterase 4B (assay: Inhibition of recombinant His-tagged PDE4B (unknown origin) expressed in Sf9 cells using cAMP as substrate at 30 uM incubated for 15 mins prior to substrate addition measured after 1 hr by luminescence-based assay).
Procedure, shortened: as §1

Row | Structure (SMILES) | inhibition [%]
2 | CCOC(=O)C1=CN(c2ccccc2OC)C=C(C(=O)OCC)C1c1cccc(Br)c1 | 37.3
3 | CCOC(=O)C1=CN(c2ccccc2OC)C=C(C(=O)OCC)C1c1ccccc1 | 29.9
4 | CCOC(=O)C1=CN(c2cccc(Cl)c2)C=C(C(=O)OCC)C1c1ccc(F)cc1 | 44.2
5 | CCOC(=O)C1=CN(c2ccccc2OC)C=C(C(=O)OCC)C1c1ccc(OC)cc1 | 59.2
6 | CCOC(=O)C1=CN(c2ccc(OC)cc2OC)C=C(C(=O)OCC)C1c1ccc(F)c(F)c1 | 69.2
7 | CCOC(=O)C1=CN(c2ccccc2OC)C=C(C(=O)OCC)C1c1ccc(F)c(F)c1 | 46
8 | CCOC(=O)C1=CN(c2ccccc2OC)C=C(C(=O)OCC)C1c1cccc(Cl)c1 | 30.4
9 | CCOC(=O)C1=CN(c2ccc(OC)cc2)C=C(C(=O)OCC)C1c1ccc(F)c(F)c1 | 78.7
10 | CCOC(=O)C1=CN(c2ccccc2OC)C=C(C(=O)OCC)C1c1ccc(F)cc1 | 33.4

The remaining lines, values ahead:

Row | inhibition [%] | Structure (SMILES)
11 | 40.2 | CCOC(=O)C1=CN(c2ccc(OC)cc2)C=C(C(=O)OCC)C1c1ccc(F)cc1
12 | 35.1 | CCOC(=O)C1=CN(c2ccc(OC)cc2)C=C(C(=O)OCC)C1c1ccc(Br)cc1
13 | 78.4 | CCOC(=O)C1=CN(c2ccccc2OC)C=C(C(=O)OCC)C1c1ccc(Br)cc1
14 | 39.3 | CCOC(=O)C1=CN(c2ccc(OC)cc2)C=C(C(=O)OCC)C1c1ccccc1
15 | 42 | CCOC(=O)C1=CN(c2ccc(OC)cc2)C=C(C(=O)OCC)C1c1cccc(Br)c1
